ChEMBL document CHEMBL1143217, “Bioisosteric replacement of dihydropyrazole of 4S-(-)-3-(4-chlorophenyl)-N-methyl-N'-[(4-chlorophenyl)-sulfonyl]-4-phenyl-4,5-dihydro-1H-pyrazole-1-caboxamidine (SLV-319) a potent CB1 receptor antagonist by imidazole and oxazole” (2008)
Structures can show the parent of a compound that is named as a salt.

Assays:
Rattus norvegicus = assay: Inhibition of 5% sucrose solution intake in Zucker fa/fa rat at 10 mg/kg, po on day 7 after 1 hr; type: functional
Method in brief: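 Female Zucker fa/fa rats (10–12 weeks, 300–350 g) were trained on six consecutive days, without food or water during sessions. On day 7 they were randomized (n = 6/group) and dosed orally at 10 mg/kg in 0.5% CMC-Na/water (2 mL/kg). One hour later they had 5% sucrose for 4 h. Intake (g) and % inhibition vs control; mean ± SEM; one-way ANOVA with Dunnett's test.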

[1] = biological target: Cannabinoid receptor 1 (Homo sapiens) (UniProt P21554); assay: Antagonist activity at human CB1 receptor expressed in CHO cells assessed as forskolin-induced cAMP accumulation per ug of protein at 10 uM in presence of WIN-55212-2; type: functional, cell-based
Chain of Cannabinoid receptor 1 (Homo sapiens) (P21554 whole entry): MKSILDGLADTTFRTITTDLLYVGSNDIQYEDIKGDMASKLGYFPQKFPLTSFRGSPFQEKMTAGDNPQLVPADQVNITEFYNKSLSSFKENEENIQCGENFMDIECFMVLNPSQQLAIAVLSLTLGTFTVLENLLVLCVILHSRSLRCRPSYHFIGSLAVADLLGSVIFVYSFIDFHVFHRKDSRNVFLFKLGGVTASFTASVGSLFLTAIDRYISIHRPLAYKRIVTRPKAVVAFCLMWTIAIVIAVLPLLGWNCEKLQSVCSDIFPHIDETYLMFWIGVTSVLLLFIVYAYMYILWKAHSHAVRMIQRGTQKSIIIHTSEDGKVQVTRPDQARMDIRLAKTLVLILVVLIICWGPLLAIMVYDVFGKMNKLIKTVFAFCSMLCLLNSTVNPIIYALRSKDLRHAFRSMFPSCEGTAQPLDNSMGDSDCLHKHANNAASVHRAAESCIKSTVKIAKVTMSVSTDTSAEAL
Method in brief: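 CHO-K1 cells stably expressing human CB1 were kept in HAM's F12 with 10% heat-inactivated dialyzed FBS and 0.8 mg/mL G-418. Cells were seeded at 50,000/well, grown 16–18 h, then preincubated 30 min at 37 °C with 0.25% fatty-acid-free BSA, IBMX 0.1 mM and RO20-1724 0.1 mM. Drugs were added for 5 min, then forskolin (10, final) for 20 min. Cells were lysed in 0.1 N HCl/0.1% Triton for cAMP ELISA. Mean ± SD, duplicate, ≥3 experiments.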

Row | SMILES | inhibition in vivo at 10 mg/kg (Rattus norvegicus) [%] | Activity [1] [pmol]
1 | CN/C(=N/S(=O)(=O)c1ccc(Cl)cc1)c1nc(-c2ccccc2)c(-c2ccc(Cl)cc2)o1 | 4.3 | 0.6
2 | CN/C(=N\S(=O)(=O)c1ccc(Cl)cc1)N1C[C@H](c2ccccc2)C(c2ccc(Cl)cc2)=N1 [IBIPINABANT] | 37.6 | –
3 | CN/C(=N/S(=O)(=O)c1ccc(Cl)cc1)c1cn(-c2ccc(Cl)cc2)c(-c2ccccc2)n1 | 6.7 | 0.55
4 | Cc1c(C(=O)NN2CCCCC2)nn(-c2ccc(Cl)cc2Cl)c1-c1ccc(Cl)cc1 [RIMONABANT HYDROCHLORIDE] | 36.1 | –
5 | CN/C(=N/S(=O)(=O)c1ccc(Cl)cc1)c1nc(-c2ccc(Cl)cc2)c(-c2ccccc2)o1 | 0.6 | 1.3
6 | CN/C(=N/S(=O)(=O)c1ccc(Cl)cc1)C1CN(c2ccccc2)C(c2ccc(Cl)cc2)=N1 (configuration not stated) | 14.4 | 1.22
7 | CN/C(=N/S(=O)(=O)c1ccc(Cl)cc1)C1CN(c2ccc(Cl)cc2)C(c2ccccc2)=N1 (configuration not stated) | 2.2 | 0.94
